Compound activity deposited in PubChem BioAssay by Broad Institute.
Most compounds without a hit are left out; they make up all but 5.9% or so of the library.
IDH1 mut inh: IDH1 R132H (human) inhibition | 0.18% of 70,000 active | O75874 | inhibition, % at 10 µM | IDH1 R132H reductase, diaphorase/resazurin fluorescence, 60 min; in the data active = inhibition above about 34%;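 also: 0% = DMSO and 100% = no enzyme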
T cruzi growth: T. cruzi proliferation inhibition; T. cruzi beta-gal in NIH3T3, GalScreen luminescence, 90 h; inhibition, % at 8.34 µM; 5.9% of 77,000 active;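 active = mean inhibition above about 93%, with at least 55% of replicates each passing it, limit read from the data, passing the limit was not always enough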
Pf Dd2 growth: P. falciparum Dd2 growth inhibition; 2.3% of 94,000 active; AID 1159554; activity change, % at 10 µM; SYBR Green, 72 h; active compounds read low; in the data active = activity change below about -80%
GASC1 inh: blocks human GASC-1 (KDM4C) demethylase activity | Q9H3R0 | GST-KDM4C 2-372, H3K9me3 peptide, LANCE TR-FRET | inhibition, % at 12.5 µM | 0.15% of 96,000 active;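 active = mean replicate inhibition above about 25%, with at least 55% of replicates also reaching it, limit read from the data, passing the limit was not always enough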
Target sequence (Q9H3R0 2-372 limits assumed): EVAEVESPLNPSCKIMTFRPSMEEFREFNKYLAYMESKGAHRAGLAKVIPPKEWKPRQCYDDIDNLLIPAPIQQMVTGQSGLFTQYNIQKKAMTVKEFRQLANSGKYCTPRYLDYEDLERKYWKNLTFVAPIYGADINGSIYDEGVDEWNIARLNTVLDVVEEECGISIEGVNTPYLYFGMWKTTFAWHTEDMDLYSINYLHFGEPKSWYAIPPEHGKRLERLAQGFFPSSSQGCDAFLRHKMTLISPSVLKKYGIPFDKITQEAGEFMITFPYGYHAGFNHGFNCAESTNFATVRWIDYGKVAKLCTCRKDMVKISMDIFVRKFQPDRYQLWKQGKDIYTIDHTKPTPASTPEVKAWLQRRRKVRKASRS
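System – N-terminal GST-fused human GASC-1 (KDM4C) fragment, residues 2-372 · Input – enzyme final amount 10 nM · Technique – LANCE TR-FRET, Eu antibody, ULight-streptavidin, EDTA, ex 340 nm, em 618/671 nm · Medium – HEPES buffer, pH 7.5, plus ascorbate · Incubation – enzyme reaction 30 min, then detection 60 min, both room temperature · Reagent – H3K9me3 peptide with Fe(II)/2OG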
Active calls of the source: *; · = no result given; ! = a repeat was not active.

SMILES	IDH1 mut inh	T cruzi growth	Pf Dd2 growth	GASC1 inh
C[C@@H]1CCCCO[C@@H](CN(C)S(=O)(=O)c2ccccc2)[C@@H](C)CN([C@H](C)CO)C(=O)c2cc(NC(=O)Nc3ccccc3)ccc2O1	0.5	35.6	-59.0	0.0
COc1ccc(NC(=O)Nc2ccc3c(c2)C(=O)N([C@H](C)CO)C[C@@H](C)[C@H](CN(C)S(=O)(=O)c2ccccc2)OCCCC[C@@H](C)O3)cc1	0.8	-25.6	-82.5*	-1.3
COc1ccc(C#Cc2cnc3c(c2)C(=O)N([C@H](C)CO)C[C@H](C)[C@H](CN(C)C(=O)c2ccccc2F)O3)cc1	-2.2	60.4	-83.7*	-2.0
CC(C)NC(=O)N1[C@@H](CO)[C@@H](c2ccccc2)C12CN(Cc1ccc(Cl)cc1)C2	·	·	-68.9	-1.5
C[C@H]1CN([C@@H](C)CO)C(=O)c2cccc(NC(=O)c3ccncc3)c2O[C@H]1CN(C)Cc1ccncc1	·	49.7	11.1	-1.3
C[C@@H]1CN([C@@H](C)CO)C(=O)c2cc(NC(=O)C3CCCCC3)ccc2O[C@@H](C)CCCCO[C@@H]1CN(C)S(=O)(=O)c1ccc(F)cc1	-10.7	36.3	-81.8*	-1.0
C[C@H]1CN([C@@H](C)CO)C(=O)c2cccc(NC(=O)c3nc4ccccc4s3)c2O[C@@H]1CN(C)S(=O)(=O)c1ccccc1	·	49.7	-81.3*	-0.3
CC(C)NC(=O)N1[C@@H](CO)[C@@H](c2ccccc2)C12CN(Cc1ccc(F)cc1)C2	·	·	-83.7*	-2.6
COc1ccccc1C#Cc1ccc([C@@H]2[C@@H](CO)N3CCCCN(C(=O)C4CCC4)C[C@H]23)cc1	·	87.5	-1.1	0.5
Cc1ccc(S(=O)(=O)N(C)C[C@@H]2OCCCC[C@@H](C)Oc3ccc(NC(=O)Cc4ccccc4)cc3C(=O)N([C@H](C)CO)C[C@@H]2C)cc1	·	52.5	-81.5*	-1.1
COc1ccc2c3c(n(C)c2c1)[C@H](CO)N(Cc1cccnc1)CC31CN(C(=O)NC(C)C)C1	·	·	-87.7*	0.8
CO[C@@H]1CN(C)C(=O)c2ccc(NC(=O)c3nc4ccccc4s3)cc2OC[C@@H](C)N(Cc2ccccc2)C[C@H]1C	-0.6	·	-95.6*	-0.7
N#C[C@H]1[C@@H](c2ccc(C#CC3CCCC3)cc2)[C@@H](CO)N1S(=O)(=O)c1ccccc1	-0.3	90.7	-83.2*	-1.5
C[C@H](CO)N1C[C@H](C)[C@@H](CN(C)Cc2ccccc2)Oc2ccc(NC(=O)Cc3cn(C)c4ccccc34)cc2CC1=O	-0.3	70.2	-82.2*	-2.6
C[C@H]1CN([C@@H](C)CO)S(=O)(=O)c2ccc(C3=CCCCC3)cc2O[C@@H]1CN(C)C(=O)Nc1ccc2c(c1)OCO2	-0.6	·	-2.5	-1.8
CC(CC(=O)O)CC(=O)Nc1ccc(C(=O)O)cc1 (configuration not stated)	0.8	·	·	·
Cc1ccc(-c2ccc3c(c2)O[C@H](CN(C)C(=O)NC(C)C)[C@@H](C)CN([C@H](C)CO)S3(=O)=O)cc1	-8.9	46.7	-10.2	-3.5
CCCC#Cc1ccc2c(c1)O[C@H](CN(C)Cc1ccccc1)[C@@H](C)CN([C@@H](C)CO)S2(=O)=O	0.7	·	-22.1	-0.9
CO[C@H]1CN(C)C(=O)c2cc(NC(=O)c3nc4ccccc4s3)ccc2OC[C@@H](C)NC[C@@H]1C	0.0	-37.8	-87.1*	1.7
COc1ccc2c3c(n(C)c2c1)[C@@H](CO)N(C(=O)C1CCC1)CC31CCN(C(=O)Nc2cccc(F)c2)CC1	·	·	-85.8*	-1.2
C[C@H](CO)N1C[C@H](C)[C@H](CN(C)C(=O)Nc2ccc(F)cc2)Oc2ncc(-c3cccc(C(F)(F)F)c3)cc2C1=O	2.8	109.2*	-38.5	-2.3
O=C1COc2ccc(S(=O)(=O)NCCOc3ccccc3)cc2N1	-0.3	·	·	·
Cc1ccccc1S(=O)(=O)N1CC(=O)N2[C@H](C1)[C@@H](c1ccc(C#Cc3ccccc3)cc1)[C@@H]2CO	·	·	-82.0*	-1.8
COc1ccc(C#Cc2cnc3c(c2)C(=O)N([C@H](C)CO)C[C@H](C)[C@H](CN(C)S(=O)(=O)c2ccccc2)O3)cc1OC	-0.4	29.5	-75.8	-0.7
C[C@H]1CN([C@@H](C)CO)C(=O)c2c(c3ccccc3n2C)-c2ccccc2CO[C@@H]1CN(C)S(=O)(=O)c1ccc(F)cc1	·	83.2	-90.7*	-2.7
SMILES	IDH1 mut inh	T cruzi growth	Pf Dd2 growth	GASC1 inh
O=C(c1ccccn1)N1CC[C@@H]2[C@H](CO)Nc3ccc(C#Cc4ccccc4)cc3[C@@H]21	·	84.4	2.1	-1.8
O=C(CSc1nc(-c2ccccc2)cs1)Nc1ccc(Cl)cc1Cl	0.2	·	·	·
COc1cccc(CN(C)C[C@H]2OCc3ccccc3-c3c(n(C)c4ccccc34)C(=O)N([C@H](C)CO)C[C@H]2C)c1	·	·	-88.0*	-0.4
C[C@@H]1CN([C@@H](C)CO)C(=O)Cc2cc(NC(=O)Cc3cn(C)c4ccccc34)ccc2O[C@H]1CN(C)Cc1ccc(Oc2ccccc2)cc1	0.0	8.6	-90.4*	5.6
CCCN(C)C[C@H]1Oc2ncc(C#Cc3ccc(OC)cc3)cc2C(=O)N([C@@H](C)CO)C[C@H]1C	-0.1	·	-86.9*	-3.2
C[C@@H]1CCCCO[C@@H](CN(C)Cc2ccc3c(c2)OCO3)[C@H](C)CN([C@H](C)CO)C(=O)c2cc(NC(=O)Nc3cccc4ccccc34)ccc2O1	1.2	45.4	-91.0*	-5.9
C[C@H]1CCCCO[C@H](CN(C)Cc2ccc(C(F)(F)F)cc2)[C@@H](C)CN([C@@H](C)CO)C(=O)c2cc(NC(=O)CCCN(C)C)ccc2O1	·	60.8	-85.8*	3.9
C[C@H]1CN([C@@H](C)CO)C(=O)c2c(c3ccccc3n2C)-c2ccccc2CO[C@@H]1CN(C)C	-0.6	40.9	-30.7	0.5
C[C@@H](C(=O)N(C)C[C@@H]1OCc2ccccc2-c2c(n(C)c3ccccc23)C(=O)N([C@@H](C)CO)C[C@@H]1C)c1ccccc1	·	·	-86.4*	2.5
CCNC(=O)C[C@@H]1CC[C@@H]2[C@@H](COc3ccc(NC(=O)c4ccc5c(c4)OCO5)cc3C(=O)N2C)O1	·	26.7	-10.8	-1.0
Cc1ccc(N(CC(=O)Nc2ccccc2-c2ccccc2)S(C)(=O)=O)cc1C	-0.3	·	·	·
C[C@H]1CN([C@@H](C)CO)C(=O)c2cccc(NC(=O)CCCCCC(=O)Nc3ccccc3N)c2O[C@H]1CN(C)Cc1ccc(Cl)c(Cl)c1	-0.4	·	-87.5*	-2.3
Cc1ccc(S(=O)(=O)N2Cc3ccccc3CC2C(=O)Nc2sc3c(c2C#N)CCCC3)cc1 (configuration not stated)	2.4	·	·	·
C[C@H](CO)N1C[C@H](C)[C@@H](CN(C)Cc2ccc(Cl)c(Cl)c2)Oc2c(NC(=O)CCCCCC(=O)Nc3ccccc3N)cccc2C1=O	·	·	-71.9	0.2
C[C@@H]1CN([C@H](C)CO)C(=O)c2cc(NS(=O)(=O)c3ccc(Cl)cc3)ccc2O[C@@H](C)CCCCO[C@H]1CN(C)C(=O)Nc1ccc2c(c1)OCO2	1.6	·	-27.9	-0.2
C[C@@H]1CN([C@H](C)CO)C(=O)c2cccc(NC(=O)Nc3ccc(C(F)(F)F)cc3)c2O[C@@H]1CN(C)Cc1ccc(C(=O)Nc2ccccc2N)cc1	·	·	-90.2*	-0.1
COc1ccc(S(=O)(=O)Nc2ccc3c(c2)C(=O)N([C@@H](C)CO)C[C@H](C)[C@@H](CN(C)C(=O)c2ccccc2)OCCCC[C@@H](C)O3)cc1	1.6	5.0	-89.2*	-0.9
Cc1nn(C(N)=S)c2c1CC(COCCC(C)C)O2 (configuration not stated)	14.3	·	·	·
